For twelve molecules, Activity_index, Activity and Stability results are on record in ChEMBL document CHEMBL5104216, “Fragment-Sized Thiazoles in Fragment-Based Drug Discovery Campaigns: Friend or Foe?” (ACS Med Chem Lett, 2022).

Data set [1] can be described thus: Redox activity of compound assessed as redox index at 100 uM in presence of 1 mM DTT measured by HRP-PR assay. The class given is physicochemical. The method, boiled down:
(§1)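 H2O2 from redox cycling, with or without DTT, detected with horseradish peroxidase-phenol red (HRP-PR).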

Data set [2] deals with Mycobacterium tuberculosis. The experiment in a line: Inhibition of Mycobacterium tuberculosis MetAP1a assessed as residual activity at 625 uM using L-methionine 7-amido-4-methylcoumarin as fluorogenic substrate and measured by fluorescence based assay. The essentials: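 Kinetic fluorescence assay in which the enzyme hydrolyses L-methionine 7-amido-4-methylcoumarin to fluorescent 7-amino-4-methylcoumarin. Compounds were tested at 500–625 μM, and activity was called at <50% residual activity. Spectral interference was checked by measuring absorbance at the excitation and emission wavelengths and compound autofluorescence.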

Data set [3] in a line: Redox activity of compound assessed as redox index at 100 uM in presence of 100 uM TCEP measured by H2DCFDA assay. The class given is physicochemical. The method, boiled down:
(§2)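 Reactive oxygen species, with or without the reducing agent TCEP, detected with the fluorescent probe H2DCFDA. Compound spectral interference (autofluorescence) checked under the assay conditions.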

The target in data set [4] is UDP-N-acetylglucosamine 1-carboxyvinyltransferase (Escherichia coli K-12) (UniProt P0A749). The experiment in a line: Inhibition of recombinant Escherichia coli MurA assessed as residual activity at 500 uM using UDP-N-acetylglucosamine as substrate preincubated for 30 mins followed by substrate addition and measured by malachite green based colorimetric assay relative to control. The essentials:
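E. coli MurA at 500–625 μM with 30 min preincubation before substrate addition. Malachite green colorimetric read-out. Activity threshold was <50% residual activity.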

Data set [5] can be described thus: Redox activity of compound assessed as redox index at 100 uM measured by H2DCFDA assay. It counts as physicochemical. The essentials: as §2
Data set [6] is described as follows: Redox activity of compound assessed as redox index at 100 uM measured by HRP-PR assay. It counts as physicochemical. The method, boiled down:
as §1

A short description of data set [7]: Aqueous stability of the compound at pH 7.4 measured after 60 mins by spectrophotometric analysis. The class given is physicochemical. As to conditions: buffer, pH 7.4, 1 h. The method, boiled down: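 Followed by spectrophotometry as changes in the compound absorption spectrum over time in 50 mM Tris-HCl pH 7.4, 0.5 mM EDTA, read after 60 min in 96-well microplate format. Compounds with low absorbance were not evaluated.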

The target in data set [8] is UDP-N-acetylglucosamine 1-carboxyvinyltransferase (Escherichia coli K-12) (UniProt P0A749). The experiment in a line: Inhibition of recombinant Escherichia coli MurA assessed as residual activity at 500 uM using UDP-N-acetylglucosamine as substrate preincubated for 30 mins in presence of 1 mM DTT followed by substrate addition and measured by malachite green based colorimetric assay relative to control.
Sequence of UDP-N-acetylglucosamine 1-carboxyvinyltransferase (Escherichia coli K-12) (P0A749 whole entry): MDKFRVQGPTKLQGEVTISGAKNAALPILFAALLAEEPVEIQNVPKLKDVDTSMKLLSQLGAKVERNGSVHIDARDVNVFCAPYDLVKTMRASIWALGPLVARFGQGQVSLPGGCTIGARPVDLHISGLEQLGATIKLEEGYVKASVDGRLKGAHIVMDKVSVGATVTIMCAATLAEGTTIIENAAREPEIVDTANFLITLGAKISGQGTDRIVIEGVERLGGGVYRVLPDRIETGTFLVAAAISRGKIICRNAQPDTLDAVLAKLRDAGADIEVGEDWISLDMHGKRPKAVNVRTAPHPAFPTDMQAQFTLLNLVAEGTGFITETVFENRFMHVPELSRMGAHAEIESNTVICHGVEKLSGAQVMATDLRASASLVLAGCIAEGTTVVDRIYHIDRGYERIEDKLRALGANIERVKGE

Data set [9] shares this target. The experiment in a line: Inhibition of recombinant Escherichia coli MurA assessed as residual activity at 500 uM using UDP-N-acetylglucosamine as substrate and measured by malachite green based colorimetric assay relative to control. The method, boiled down: (§3)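 Screened at 500–625 μM with malachite green colorimetric read-out. Activity threshold was <50% residual activity.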

Data set [10] in a line: Redox activity of compound assessed as redox index at 1 uM measured by resazurin assay. It counts as physicochemical. The method, boiled down:
(§4)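 Free radicals formed by redox cycling with DTT detected with resazurin by fluorimetric read-out. Spectral interference checked.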
On the technique in general: Alamar Blue is a resazurin reagent that responds to reducing activity.

Data set [11] is described as follows: Redox activity of compound assessed as redox index at 10 uM measured by resazurin assay. It counts as physicochemical. The essentials:
as §4

In data set [12] the target is Replicase polyprotein 1ab (Severe acute respiratory syndrome coronavirus 2) (UniProt P0DTD1). The experiment in a line: Inhibition of recombinant SARS-CoV-2 3CLpro expressed in Escherichia coli NiCo21(DE3) assessed as residual activity at 500 uM using DABCYL-KTSAVLQSGFRKME-EDANS as substrate preincubated for 30 mins followed by substrate addition and measured by FRET assay relative to control. The method, boiled down: (§5)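 Kinetic fluorescence read-out of cleavage of a FRET substrate carrying a DABCYL–EDANS pair. Compounds were tested at 500–625 μM, and <50% residual activity was taken as the activity threshold. To exclude false positives, absorbance at the excitation and emission wavelengths and autofluorescence of the compounds were measured.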

For data set [13], the target named is D-alanine--D-alanine ligase B (Escherichia coli K-12) (UniProt P07862). The data set is described as follows: Inhibition of recombinant Escherichia coli DdlB assessed as residual activity at 500 uM using D-alanine as substrate incubated for 20 mins and measured by malachite green based colorimetric assay relative to control. The essentials:
as §3

Data set [14] has as its target Replicase polyprotein 1ab (Severe acute respiratory syndrome coronavirus 2) (UniProt P0DTD1). The experiment in a line: Inhibition of recombinant SARS-CoV-2 3CLpro expressed in Escherichia coli NiCo21(DE3) assessed as residual activity at 500 uM using DABCYL-KTSAVLQSGFRKME-EDANS as substrate preincubated for 30 mins in presence of 1mM DTT followed by substrate addition and measured by FRET assay relative to control. The method, boiled down: as §5

As to `COC(=O)c1csc(Br)n1`, the Activity_index worked out at 1 in data set [1]; 0.9 in data set [3]; 0.8 in data set [5]; 1 in [6]; 1.4 in [10]; 0.8 in data set [11]. For the same molecule, the Activity stood at 88.2% in [2]; 117% in [4]; 104% in [8]; 106% in data set [9]; 73.7% in data set [12]; 95% in data set [13]. Also, the Activity in data set [14] is 68.6%. Further, in data set [7], the Stability result is “Stable”.
Turning to `Nc1nnc(C2CC2)s1`, the Activity_index in [1] came out at 1.1; in data set [3] it was 1.2; in data set [5], 1.2; in [6], 1.1; in data set [10] it was 0.9; in data set [11], 0.9. In addition, the Activity in data set [2] amounted to 92.5%; in [4], 2.2%; in data set [8], 99.8%; in [9], 3.5%; in [12], 34.2%; in data set [13], 96%. The Activity in data set [14] came out at 79.3%. Moreover, the Stability result in data set [7] was “Stable”.
Turning to `Nc1nccs1` [AMINOTHIAZOLE], the Activity_index is 1 in data set [1]; 0.9 in data set [3]; 0.8 in [5]; 1 in [6]; 0.9 in data set [10]; 0.9 in [11]. For the same molecule, the Activity in data set [2] came out at 94.6%; in data set [4] it was 39.7%; in [8], 105%; in [9], 88%; in data set [12] it was 86.1%; in data set [13], 95%. The Activity in data set [14] stood at 82.5%. Moreover, the Stability result in data set [7] is recorded as “Stable”.
Turning to `O=C(O)c1csc(Br)n1`, the Activity_index in data set [1] is 1; in data set [3] it was 1; in [5], 1; in data set [6], 1; in data set [10], 0.9; in [11], 0.9. Also, the Activity turned out to be 81.7% in data set [2]; 96% in data set [4]; 101% in data set [8]; 102% in [9]; 73.6% in data set [12]; 92% in data set [13]. For the same molecule, the Activity in data set [14] came out at 73.7%. Moreover, the Stability result in data set [7] is reported as “Stable”.
As to `O=C(O)c1csc(-c2ccncc2)n1`, the Activity_index in data set [1] came to 1; in [3], 1.1; in [5], 1; in data set [6], 1; in [10], 1; in [11], 1. The Activity in data set [2] came out at 93.4%; in data set [4], 90.4%; in data set [8], 106%; in data set [9], 103%; in data set [12] it was 98%; in data set [13], 96%. The Activity in [14] worked out at 94.4%. The Stability result in data set [7] is listed as “Stable”.
Turning to `COC(=O)C(=O)Nc1ncc(Br)s1`, the Activity_index in data set [1] is given as 1; in data set [3] it was 0.8; in data set [5], 0.8; in data set [6] it was 1; in [10] it was 0.9; in data set [11], 1.1. Moreover, the Activity in data set [2] came to 156%; in data set [4] it was 37.2%; in [8] it was 112%; in data set [9], 81.7%; in data set [12], 89.5%; in data set [13], 94%. Besides, the Activity in data set [14] came to 66.2%. Also, the Stability entry in [7] was “Unstable”.
Regarding `Cc1nc(-c2ccc(C(=O)O)cc2)cs1`, the Activity_index came to 1 in data set [1]; 0.9 in data set [3]; 0.9 in data set [5]; 1 in data set [6]; 0.9 in [10]; 1.1 in [11]. The Activity in data set [2] stood at 136%; in data set [4] it was 113%; in data set [8], 101%; in data set [9] it was 102%; in [12] it was 149%; in [13], 94%. In addition, the Activity in [14] is 81.2%. Moreover, in data set [7], the Stability result is given as “Stable”.
As to `N#Cc1cnc(NC(=O)CC(=O)O)s1`, the Activity_index is on record as 1 in data set [1]; 0.8 in data set [3]; 0.7 in data set [5]; 1 in data set [6]; 0.9 in data set [10]; 1 in data set [11]. Moreover, the Activity worked out at 146% in [2]; 20.3% in [4]; 109% in data set [8]; 72.3% in data set [9]; 93.5% in data set [12]; 96% in data set [13]. Also, the Activity in data set [14] was 79.7%. Besides, the Stability result in data set [7] is reported as “Stable”.
For the molecule `Cc1nc(Br)sc1C(=O)O`, the Activity_index in [1] worked out at 1; in data set [3] it was 1.1; in data set [5], 1.2; in data set [6] it was 1; in [10], 0.9; in data set [11], 0.9. The Activity was determined as 43.4% in [2]; 18.5% in data set [4]; 102% in data set [8]; 72.4% in [9]; 100% in data set [12]; 94% in data set [13]. Also, the Activity in data set [14] worked out at 92.9%. Moreover, the Stability result in data set [7] is “Stable”.
Regarding `COC(=O)c1cnc(Br)s1`, the Activity_index is recorded as 1 in data set [1]; 1.1 in data set [3]; 1 in [5]; 1 in data set [6]; 1 in data set [10]; 1.1 in data set [11]. For the same molecule, the Activity in [2] was determined as 99.2%; in data set [4], 93%; in [8], 102%; in [9], 96.6%; in data set [12] it was 100%; in data set [13], 96%. The Activity in data set [14] was found to be 92.9%. For the same molecule, in [7], the Stability result is listed as “Stable”.
On to `Nc1nc(CC(=O)O)cs1`, for which the Activity_index in data set [1] came to 1; in data set [3], 0.9; in [5], 1.1; in [6], 1.1; in data set [10], 0.9; in [11], 1. In addition, the Activity in [2] amounted to 125%; in [4], 79.4%; in data set [8], 99.2%; in [9] it was 90.8%; in data set [12] it was 105%; in data set [13], 96%. For the same molecule, in [14], the Activity is 84.2%. The Stability result in data set [7] is “Stable”.
Regarding `Nc1nnc(C(F)(F)F)s1`, the Activity_index in data set [1] is listed as 1; in [3], 0.9; in data set [5], 1; in data set [6], 1; in data set [10] it was 0.9; in data set [11], 1. Moreover, the Activity is 142% in data set [2]; 18% in data set [4]; 101% in data set [8]; 56.9% in [9]; 66.8% in data set [12]; 100% in data set [13]. The Activity in data set [14] was 82.9%. In [7], the Stability result was “Stable”.
